Measured values reported in ChEMBL document CHEMBL1938279, “Synthesis and evaluation of macrocyclic diarylether heptanoid natural products and their analogs” (Bioorg Med Chem Lett, 2012).
One block for each molecule: values may come before it. The source made the active and inactive calls. The calls are words filed in the database; no cut-off is given here.

Key:
HEK293 [1] = experiment: Inhibition of TNFalpha-stimulated IkappaBalpha protein expression in HEK293 cells at 50 uM after 60 mins by Western blot analysis; assay type: functional, cell-based; conditions: Homo sapiens
Outline: (§1)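 HEK 293 cells stimulated with TNF-α with or without test agent; IκBα protein levels assessed by Western blotting at set times after stimulation.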

A549 = experiment: Inhibition of NF-kappaB activation in human TNFalpha-stimulated A549 cells at 20 uM preincubated for 2 hrs before TNFalpha challenge measured after 7 hrs post stimulation by luciferase reporter gene assay; assay type: cell-based
Outline: (§2)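 Stable κB-luciferase-expressing A549 cells; NF-κB transcription activity read as luciferase signal; single concentration of 20 μM and dose-response experiments.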

Hs 766 [2] = experiment: Growth inhibition of human Hs766T cells at 20 uM after 5 days by alamar blue assay; assay type: functional, cell-based
Outline: (§3)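 Hs 766T and PANC-1 pancreatic tumour cells given test agent alone or combined with gemcitabine; growth inhibition measured; data representative of three independent experiments, mean ± SD.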

HEK293 [3] = experiment: Inhibition of TNFalpha-stimulated IkappaBalpha protein expression in HEK293 cells at 50 uM after 30 mins by Western blot analysis; assay type: functional, cell-based; conditions: Homo sapiens; outline: as §1
Hs 766 [4] = experiment: Potentiation of gemcitabine-induced cytotoxicity against human Hs766T cells assessed as cell growth inhibition at 20 uM after 5 days by alamar blue assay; assay type: functional, cell-based; outline: as §3
[5] = Inhibition of NF-kappaB activation in human TNFalpha-stimulated A549 cells preincubated for 2 hrs before TNFalpha challenge measured after 7 hrs post stimulation by luciferase reporter gene assay; assay type: cell-based; outline: as §2
HEK293 [6] = experiment: Inhibition of TNFalpha-stimulated IkappaBalpha protein expression in HEK293 cells at 50 uM after 120 mins by Western blot analysis; assay type: functional, cell-based; conditions: Homo sapiens; outline: as §1
PANC-1 [7] = experiment: Potentiation of gemcitabine-induced induction of apoptosis in human PANC1 cells assessed as activation of caspase 3/7 after 48 hrs by caspase-Glo 3 assay; assay type: functional, cell-based
Outline: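 PANC-1 cells treated with test agent alone or combined with gemcitabine; caspase 3/7 activity read after 48 hr as apoptosis marker; representative of two independent experiments, mean ± SD.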

PANC-1 [8] = experiment: Growth inhibition of human PANC1 cells at 20 uM after 5 days by alamar blue assay; assay type: functional, cell-based; outline: as §3
PANC-1 [9] = experiment: Potentiation of gemcitabine-induced cytotoxicity against human PANC1 cells assessed as cell growth inhibition at 20 uM after 5 days by alamar blue assay; assay type: functional, cell-based; outline: as §3

SMILES: COc1ccc2cc1Oc1cc(ccc1OC)CCC(=O)CCCC2
inhibition (HEK293 [1]): Active
inhibition (A549): Active
growth inhibition (GI) (Hs 766 [2]): inactive
inhibition (HEK293 [3]): Active
growth inhibition (GI) (Hs 766 [4]): Active
IC50 [5]: 14.3 µM
inhibition (HEK293 [6]): Active
Activity (PANC-1 [7]): Active
growth inhibition (GI) (PANC-1 [8]): inactive
growth inhibition (GI) (PANC-1 [9]): Active

SMILES: C=C1C(=O)O[C@@H]2C3O[C@]3(C)CC/C=C(\C)CC[C@@H]12 (some centres undefined)
IC50 [5]: 4.7 µM

Continued, values first:

IC50 [5]: 65.2 µM
SMILES: COc1ccc2c(c1OC)C(=O)O[C@@H]2[C@H]1c2c(cc3c(c2OC)OCO3)CCN1C [NOSCAPINE]

IC50 [5]: 36.4 µM
SMILES: COc1cc2ccc1Oc1cc(ccc1OC)CCC(O)CCCC2 (centres undefined) [PLATYCARYNOL]

IC50 [5]: 20.3 µM
SMILES: COc1cc(/C=C/C(=O)CC(=O)/C=C/c2ccc(O)c(OC)c2)ccc1O [CURCUMIN]
